# Data published in ChEMBL document CHEMBL4028903 (J Med Chem, 2017).
# The source made the active and inactive calls. The rule behind the calls is not given here.
# Tests used:
# [1] = target: T1, G-protein coupled bile acid receptor 1 (Homo sapiens, UniProt Q8TDU6); experiment: Agonist activity at human TGR5
# T1 sequence (Q8TDU6 whole entry): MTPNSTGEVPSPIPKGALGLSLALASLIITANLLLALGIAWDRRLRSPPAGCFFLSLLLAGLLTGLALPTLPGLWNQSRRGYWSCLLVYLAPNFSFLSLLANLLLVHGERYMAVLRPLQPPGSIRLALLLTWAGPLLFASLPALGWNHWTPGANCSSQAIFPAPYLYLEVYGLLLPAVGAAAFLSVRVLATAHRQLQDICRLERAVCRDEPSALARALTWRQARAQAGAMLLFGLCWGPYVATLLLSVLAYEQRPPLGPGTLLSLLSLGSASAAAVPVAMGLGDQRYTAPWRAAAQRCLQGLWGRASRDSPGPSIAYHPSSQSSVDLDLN
# [2] = target: T1, G-protein coupled bile acid receptor 1; experiment: Agonist activity at human TGR5 relative to control; conditions: read-out: Efficacy
# [3] = target: T2, G-protein coupled bile acid receptor 1 (Mus musculus, UniProt Q80SS6); experiment: Agonist activity at mouse TGR5
# T2 sequence (Q80SS6 whole entry): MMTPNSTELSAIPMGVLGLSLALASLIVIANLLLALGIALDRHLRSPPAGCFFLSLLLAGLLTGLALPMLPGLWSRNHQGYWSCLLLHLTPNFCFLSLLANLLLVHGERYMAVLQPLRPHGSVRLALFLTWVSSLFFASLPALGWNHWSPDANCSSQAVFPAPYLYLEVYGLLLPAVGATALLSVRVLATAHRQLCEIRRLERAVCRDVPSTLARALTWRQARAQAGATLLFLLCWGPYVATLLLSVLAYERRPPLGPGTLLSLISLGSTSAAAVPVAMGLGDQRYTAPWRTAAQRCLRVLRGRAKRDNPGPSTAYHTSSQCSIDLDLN
# [4] = Extraction ratio in rat liver microsomes; type: ADME, microsome; conditions: read-out: ERH
# [5] = Oral bioavailability in rat at 10 mg/kg administered via gavage by LC-MS/MS analysis; type: ADME, organism-based; conditions: in vivo
# In short: (§1)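 Rats were dosed IV as a solution in 75% PEG300:25% D5W, or orally as a suspension in 0.5% methylcellulose, 0.5% Tween80 and 99% water.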
# [6] = Extraction ratio in human liver microsomes; type: ADME, microsome; conditions: read-out: ERH
# [7] = Dissociation constant, pKa of compound; type: physicochemical
# Bile acid receptor [8] = target: T3, Bile acid receptor (Homo sapiens, UniProt Q96RI1); experiment: Agonist activity at recombinant human GST-tagged FXR ligand binding domain (193 to 472 residues) expressed in baculovirus infected insect cells assessed as induction of interaction with biotin labelled SRC-1 after 1 hr by HTRF assay
# T3 sequence (Q96RI1 whole entry): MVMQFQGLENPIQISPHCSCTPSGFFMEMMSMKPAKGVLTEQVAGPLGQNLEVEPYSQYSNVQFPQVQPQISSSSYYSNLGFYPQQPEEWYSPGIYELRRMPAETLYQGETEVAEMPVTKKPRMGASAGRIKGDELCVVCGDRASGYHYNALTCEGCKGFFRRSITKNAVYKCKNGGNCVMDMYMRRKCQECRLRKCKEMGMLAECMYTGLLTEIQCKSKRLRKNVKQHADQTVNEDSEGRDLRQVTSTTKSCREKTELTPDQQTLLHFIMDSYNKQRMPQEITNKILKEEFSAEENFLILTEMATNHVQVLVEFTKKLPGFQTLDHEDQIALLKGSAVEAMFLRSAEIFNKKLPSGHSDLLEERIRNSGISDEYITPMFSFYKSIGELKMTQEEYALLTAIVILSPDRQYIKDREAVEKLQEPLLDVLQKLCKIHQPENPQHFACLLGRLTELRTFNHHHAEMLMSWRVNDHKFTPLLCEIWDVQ
# [9] = Cmax in rat at 10 mg/kg, po administered via gavage by LC-MS/MS analysis; type: ADME, organism-based; parameters: dose 10 mg/kg, route oral; conditions: in vivo; in short: as §1
# Bile acid receptor [10] = target: T3, Bile acid receptor; experiment: Agonist activity at human FXR expressed in HEK293T cells assessed as BSEP promoter driven cellular transcriptional activity after 24 hrs by luciferase reporter gene assay; type: cell-based, HEK-293T
# [11] = AUC in rat at 10 mg/kg, po administered via gavage by LC-MS/MS analysis; type: ADME, organism-based; conditions: in vivo; in short: as §1
# [12] = Clearance in rat at 3 mg/kg, iv by LC-MS/MS analysis; type: ADME, organism-based; conditions: in vivo; in short: as §1
# [13] = Volume of distribution at steady state in rat at 3 mg/kg, iv by LC-MS/MS analysis; type: ADME, organism-based; conditions: in vivo, read-out: Vdss; in short: as §1
# [14] = Solubility of the compound in fasted state simulated intestinal fluid at pH 6.8; type: physicochemical
# [15] = Terminal half life in rat at 3 mg/kg, iv by LC-MS/MS analysis; type: ADME, organism-based; conditions: in vivo, read-out: beta t1/2 (converted); in short: as §1
# Rattus norvegicus [16] = experiment: In vivo agonist activity at FXR in Sprague-Dawley rat assessed as induction of FGF15 mRNA level in ileum at 0.3 mg/kg, po administered as single dose after 7 hrs post dose by qPCR analysis; type: functional, organism-based
# Rattus norvegicus [17] = experiment: In vivo agonist activity at FXR in Sprague-Dawley rat assessed as induction of SHP mRNA level in liver at 1 mg/kg, po administered as single dose after 7 hrs post dose by qPCR analysis relative to control; type: functional
# Rattus norvegicus [18] = experiment: In vivo agonist activity at FXR in po dosed Sprague-Dawley rat assessed as induction of SHP mRNA level in liver administered as single dose after 7 hrs post dose by qPCR analysis; type: functional, organism-based
# Rattus norvegicus [19] = experiment: In vivo agonist activity at FXR in Sprague-Dawley rat assessed as induction of SHP mRNA level in ileum at 0.3 mg/kg, po administered as single dose after 7 hrs post dose by qPCR analysis; type: functional, organism-based
# Rattus norvegicus [20] = experiment: In vivo agonist activity at FXR in po dosed Sprague-Dawley rat assessed as induction of BSEP mRNA level in liver administered as single dose measured 7 hrs post dose by qPCR analysis
# Rattus norvegicus [21] = experiment: In vivo agonist activity at FXR in po dosed Sprague-Dawley rat assessed as induction of SHP mRNA level in ileum administered as single dose measured 7 hrs post dose by qPCR analysis; type: functional, organism-based
# Rattus norvegicus [22] = experiment: In vivo agonist activity at FXR in po dosed Sprague-Dawley rat assessed as induction of BSEP mRNA level in liver administered as single dose after 7 hrs post dose by qPCR analysis; type: functional, organism-based
SMILES,hepatic extraction ratio [4],bioavailability [5],hepatic extraction ratio [6],pKa [7],EC50 (Bile acid receptor [8]),Cmax [9],EC50 (Bile acid receptor [10]),AUC [11],clearance [12],Vd [13],solubility [14],half-life [15],other results
"CC[C@H]1[C@@H](O)[C@H]2[C@@H]3CC[C@H]([C@H](C)CCC(=O)NCCS(=O)(=O)O)C3(C)CC[C@@H]2[C@@]2(C)CC[C@@H](O)C[C@@H]12 (single isomer, unassigned)",–,–,–,–,–,–,–,–,–,–,–,–,EC50 [1]: 205 nM; Emax [2]: 102%; EC50 [3]: 906 nM
Cc1cc(C(=O)O)cc2sc(N3C4CCC3CC(OCc3c(-c5ccccc5OC(F)(F)F)noc3C3CC3)C4)nc12 (stereo not given),< 0.18,3%,< 0.21,5.5,0.49 nM,86 nM,0.82 nM,0.832 µM·h,14 mL/min/kg,0.84 L/kg,< 10 µM,1 h,–
O=C(O)c1ccc2nc(N3CCC(OCc4c(-c5ccccc5C(F)(F)F)noc4C4CC4)CC3)sc2c1,0.5,–,0.38,–,66 nM,–,70 nM,–,–,–,131 µM,–,–
CC[C@H]1[C@@H](O)[C@@H]2[C@H](CC[C@]3(C)[C@@H]([C@H](C)CCC(=O)O)CC[C@@H]23)[C@@]2(C)CC[C@@H](O)C[C@@H]12 [OBETICHOLIC ACID],–,–,–,–,–,–,–,–,–,–,–,–,EC50 [3]: 5740 nM
O=C(O)c1cc(F)c2nc(N3C4CCC3CC(OCc3c(-c5ccccc5OC(F)F)noc3C3CC3)C4)sc2c1 (stereo not given),0.4,14%,0.61,4,0.27 nM,2120 nM,0.8 nM,3.45 µM·h,11 mL/min/kg,0.7 L/kg,750 µM,3.7 h,–
"CC[C@H]1[C@@H](O)[C@H]2[C@@H]3CC[C@H]([C@H](C)CCC(=O)NCC(=O)O)C3(C)CC[C@@H]2[C@@]2(C)CC[C@@H](O)C[C@@H]12 (single isomer, unassigned)",–,–,–,–,–,–,–,–,–,–,–,–,EC50 [1]: 315 nM; Emax [2]: 101%; EC50 [3]: 637 nM
O=C(O)c1ccc2nc(N3CCC(OCc4c(-c5c(F)cccc5F)noc4C4CC4)CC3)sc2c1,0.52,–,0.27,–,–,–,88 nM,–,–,–,169 µM,–,–
O=C(O)c1cc(F)c2nc(N3C4CCC3CC(OCc3c(-c5ccccc5C(F)(F)F)noc3C3CC3)C4)sc2c1 (stereo not given),0.19,14%,0.36,4,0.46 nM,2110 nM,0.54 nM,3.64 µM·h,11 mL/min/kg,0.6 L/kg,510 µM,1.8 h,Activity (Rattus norvegicus [16]): Active; fold change (FC) (Rattus norvegicus [17]): 6; Activity (Rattus norvegicus [18]): Dose-dependent effect; Activity (Rattus norvegicus [19]): Active; Activity (Rattus norvegicus [20]): Dose-dependent effect; Activity (Rattus norvegicus [21]): Dose-dependent effect; Activity (Rattus norvegicus [22]): Dose-dependent effect
O=C(O)c1ccc2nc(N3CCCC(OCc4c(-c5ccccc5OC(F)(F)F)noc4C4CC4)CC3)sc2c1 (stereo not given),0.75,–,0.89,–,4.2 nM,–,6.6 nM,–,–,–,126 µM,–,–
COc1cc(C(=O)O)cc2sc(N3C4CCC3CC(OCc3c(-c5ccccc5OC(F)(F)F)noc3C3CC3)C4)nc12 (stereo not given),0.5,9%,0.64,4.5,0.57 nM,1990 nM,0.42 nM,2.67 µM·h,9 mL/min/kg,0.26 L/kg,75 µM,0.7 h,–
O=C(O)c1ccc2nc(N3C4CCC3CC(OCc3c(-c5ccccc5OC(F)(F)F)noc3C3CC3)C4)sc2c1 (stereo not given),0.51,11%,< 0.2,5.1,0.54 nM,173 nM,0.69 nM,1.92 µM·h,17 mL/min/kg,1.1 L/kg,110 µM,1 h,–
O=C(O)c1ccc2nc(N3CCC(OCc4c(-c5c(Cl)cccc5Cl)noc4C4CC4)CC3)sc2c1,0.58,6%,0.81,–,8.3 nM,44 nM,9.5 nM,0.39 µM·h,50 mL/min/kg,0.55 L/kg,61 µM,0.34 h,–
O=C(O)c1ccc2nc(N3CCC(OCc4c(-c5ccccc5OC(F)(F)F)noc4C4CC4)CC3)sc2c1,–,37%,–,–,–,382 nM,–,4.57 µM·h,24 mL/min/kg,1.2 L/kg,70 µM,1 h,–
O=C(O)c1ccc2nc(N3CC[C@@H](OCc4c(-c5c(Cl)cccc5Cl)noc4C4CC4)C3)sc2c1,–,–,–,–,3060 nM,–,9200 nM,–,–,–,–,–,–
O=C(O)c1ccc2nc(N3CC(OCc4c(-c5ccccc5OC(F)(F)F)noc4C4CC4)C3)sc2c1,–,–,–,–,1580 nM,–,8400 nM,–,–,–,–,–,–
